Experimental data published in ChEMBL document CHEMBL1921791, “Arylsulfonamidopiperidone derivatives as a novel class of factor Xa inhibitors” (Bioorg Med Chem Lett, 2011).

Experiments:
[1] = Permeability from apical to basolateral side of human Caco2 cells at 3 uM; type: ADME, cell-based; settings: Caco-2, read-out: permeability
In short: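 Caco-2 monolayers: apical-to-basolateral permeability was measured at pH 6.5 and reported in nm/s.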

[2] = Half life in dog liver microsomes at 0.5 uM at pH 7.4 in presence of NADPH; type: ADME, Canis lupus familiaris, Microsome
In short: (§1)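 Liver microsomal stability was measured with 0.5 µM compound and 1.0 mg/mL microsomal protein, in 1.0 mM NADPH, 100 mM NaPi and 5.0 mM MgCl₂, at pH 7.4 and 37 °C. Half-life was determined.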

[3] = Half life in rat liver microsomes at 0.5 uM at pH 7.4 in presence of NADPH; type: ADME, Microsome; in short: as §1
[4] = Half life in human liver microsomes at 0.5 uM at pH 7.4 in presence of NADPH; type: ADME, Microsome; in short: as §1
[5] = Half life in cynomolgus monkey liver microsomes at 0.5 uM at pH 7.4 in presence of NADPH; type: ADME, Macaca fascicularis, Microsome; in short: as §1
[6] = Half life in mouse liver microsomes at 0.5 uM at pH 7.4 in presence of NADPH; type: ADME, Microsome; in short: as §1

SMILES	Papp A→B at 3 µM [1] [×10⁻⁶ cm/s]	half-life at 0.5 µM [2] [min]	half-life at 0.5 µM [3] [min]	half-life at 0.5 µM [4] [min]	half-life at 0.5 µM [5] [min]	half-life at 0.5 µM [6] [min]
CC(=O)N1CC2CC(C1)CN(C(=O)CN1CCC[C@H](NS(=O)(=O)c3ccc4cc(Cl)ccc4c3)C1=O)C2	7.3	< 2	< 2	< 2	< 2	< 2
NC(=O)C(=O)N1CC2CC(CN(C(=O)CN3CCC[C@H](NS(=O)(=O)c4ccc5cc(Cl)ccc5c4)C3=O)C2)C1	< 1.5					
CS(=O)(=O)N1CC2CC(CN(C(=O)CN3CCC[C@H](NS(=O)(=O)c4ccc5cc(Cl)ccc5c4)C3=O)C2)C1	< 1.5					
O=C(CN1CCC[C@H](NS(=O)(=O)c2ccc3cc(Cl)ccc3c2)C1=O)N1C[C@@H]2C[C@H](C1)c1cccc(=O)n1C2	2.5	< 2	< 2	< 2	< 2	< 2
Nc1[nH]ncc1C(=O)N1CC2CC(CN(C(=O)CN3CCC[C@H](NS(=O)(=O)c4ccc5cc(Cl)ccc5c4)C3=O)C2)C1	< 1.5					
NC(=O)N1CC2CC(C1)CN(C(=O)CN1CCC[C@H](NS(=O)(=O)c3ccc4cc(Cl)ccc4c3)C1=O)C2	< 1.5					
O=C(CN1CCC[C@H](NS(=O)(=O)c2ccc3cc(Cl)ccc3c2)C1=O)N1CC2CC(C1)CN(C(=O)C1CCNCC1)C2	< 1.5					
O=C(CN1CCC[C@H](NS(=O)(=O)c2ccc3cc(Cl)ccc3c2)C1=O)N1CC2CNCC(C2)C1	< 1.5					
